Screens: PubChem BioAssay, several laboratories
An excerpt weighted towards active compounds, which were near 3.1% of everything screened.
Tb hexokinase: Trypanosoma brucei hexokinase 1 inhibitors, primary screen, biochemical, G6PDH-coupled NADH absorbance, MLSCN library | inhibition, % at 10 µM | AID 1430, 2008 | hexokinase 1 [Trypanosoma brucei] | actives 0.11% (n = 220,000) | recombinant TbHK1, G6PDH-coupled NADH A340;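 active = inhibition of 50% or more in the single-dose primary screen; inactive = inhibition below 50%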
Hsp70 activator: Hsp70 transcriptional activators, primary screen, cell-based, HeLa, Hsp70 promoter luciferase, luminescence, 10 µM; HeLa Hsp70 promoter luciferase reporter; scaled: vehicle 0, proteasome-inhibitor control 100%; activation, % at 10 µM; actives 0.04% (n = 200,000); AID 1203, 2008;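 active = activation above the mean across all tested compounds plus 3 SD, cutoff set per campaign, cut at about 5.5% in these data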;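 note: 100% = MG132 at 30 µM as the positive control and 0% = DMSO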
HSP90 inh: HSP90 inhibitors, primary screen, cell lysate, luminescence. actives 0.91% (n = 290,000). inhibition, % at 5.6 µM. Rabbit reticulocyte lysate, luciferase refolding luminescence, 3 h. AID 1789, 2009. Heat shock protein HSP 90 (rabbit reticulocyte lysate; luciferase refolding);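 active = inhibition above the screen-wide mean plus 3 SD, computed separately per campaign, cut at about 16% in these data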;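 note: 0% = DMSO wells and 100% = 60 µM geldanamycin wells; inhibitors lower the luminescence because luciferase stays unfolded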
HSF1 inh: HSF1 inhibitors in luciferase reporter cells, primary screen, cell-based, NIH3T3, luminescence. NIH3T3-HGL HSE-luciferase, MG132-induced, luminescence 8 h; hits give low values. activity change, negative = inhibition, % at 7.5 µM (by protocol). AID 2098, 2009. actives 0.77% (n = 300,000);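 active = more than half of replicate wells show activity change below -50%, luminescence cut by over half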;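 note: luciferase reports HSF-1 transcriptional activity via heat shock element; 0% = median of DMSO wells and -100% = zero luminescence signal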
HKDC1 inh: HKDC1 hexokinase inhibitors, primary screen, biochemical, fluorescence, uHTS | actives 0.16% (n = 340,000) | Q2TB90 | inhibition, % at 20 µM | AID 493160, 2011 | recombinant HKDC1, G6PDH/diaphorase resazurin coupled fluorescence;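 active = inhibition above about 35% when tested at 20 µM, limit read from the data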;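 note: plate controls were DMSO wells with enzyme for no effect and DMSO wells lacking enzyme for full effect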
Target sequence (Q2TB90 whole entry, looked up): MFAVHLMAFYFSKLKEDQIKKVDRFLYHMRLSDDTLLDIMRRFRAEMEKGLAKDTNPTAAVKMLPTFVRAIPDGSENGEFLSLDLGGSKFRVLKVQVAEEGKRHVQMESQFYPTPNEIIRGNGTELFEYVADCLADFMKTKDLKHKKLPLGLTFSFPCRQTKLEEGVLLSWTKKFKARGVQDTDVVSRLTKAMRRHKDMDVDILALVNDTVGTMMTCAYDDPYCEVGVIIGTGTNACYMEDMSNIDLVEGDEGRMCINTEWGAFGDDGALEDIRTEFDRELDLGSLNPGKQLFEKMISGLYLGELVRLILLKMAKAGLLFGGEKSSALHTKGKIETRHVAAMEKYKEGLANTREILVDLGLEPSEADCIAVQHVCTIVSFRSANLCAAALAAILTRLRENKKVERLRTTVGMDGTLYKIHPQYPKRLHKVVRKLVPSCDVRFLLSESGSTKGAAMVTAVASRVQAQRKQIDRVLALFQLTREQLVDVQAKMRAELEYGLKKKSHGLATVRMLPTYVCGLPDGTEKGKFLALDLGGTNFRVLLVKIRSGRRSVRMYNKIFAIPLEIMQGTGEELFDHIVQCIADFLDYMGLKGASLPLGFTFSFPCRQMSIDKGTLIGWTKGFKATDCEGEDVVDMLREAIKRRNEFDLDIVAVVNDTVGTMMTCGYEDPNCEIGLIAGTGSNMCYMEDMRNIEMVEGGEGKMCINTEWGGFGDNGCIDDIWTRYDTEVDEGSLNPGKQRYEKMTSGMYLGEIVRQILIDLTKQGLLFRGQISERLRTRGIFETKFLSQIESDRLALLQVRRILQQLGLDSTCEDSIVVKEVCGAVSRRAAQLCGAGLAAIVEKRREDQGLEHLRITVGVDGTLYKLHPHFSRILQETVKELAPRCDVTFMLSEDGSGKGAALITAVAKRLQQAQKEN
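Test system: recombinant HKDC1 (HK5) hexokinase enzyme, produced in-house / Doses: 20 µM test compound, 1% DMSO / Timing: 90 min, room temperature / Detection: G6PDH/diaphorase-coupled fluorescence, 1 mM NADP, 100 µM resazurin, 525/613 nm / Control set: DMSO wells with and without enzyme mix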
HSF-1 act: HSF-1 activators, primary screen, NIH3T3-HGL cells, MG132 stress, luminescence, single point; actives 1.7% (n = 300,000); activation, % at 9 µM; AID 504408, 2011; NIH3T3-HGL HSF-1 luciferase reporter, 8 h; 100% = twice DMSO control signal;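 active = mean replicate activation of at least 50% with a set share of replicates each reaching 50%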;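 note: 0% = median of the neutral control wells and 100% = twice that signal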
The depositor's hits bear a star; . = not tested or not shown.

SMILES	Tb hexokinase	Hsp70 activator	HSP90 inh	HSF1 inh	HKDC1 inh	HSF-1 act
Cc1ccc2c(c1)N(Cc1cccc(C#N)c1)C=NS2(=O)=O	.	.	2	-5	-3	3
Clc1ccc(CO/N=C/c2c(-c3ccccc3)nc3n2CCS3)c(Cl)c1	-4	0	-3	30	2	74*
O=c1c2ccccc2sc2nc(CCl)nn12	.	.	.	.	-1	.
COc1ccc(NC(=O)CSc2nnc3ccc(-c4ccncc4)nn23)cc1OC	-1	0	-5	-75*	5	-80
CC1C(=O)C(C)C(c2ccco2)NC1c1ccco1 (configuration not stated)	-9	0	-3	-64*	-15	-71
CC(=O)NS(=O)(=O)c1ccc(NC(=O)[C@@H]2CCCN2S(=O)(=O)c2ccc(Cl)cc2)cc1	.	.	.	.	1	.
COc1ccc(C=NNc2nc3ccccc3s2)cc1	.	.	.	.	-1	.
O=C(COc1cccc(C(F)(F)F)c1)Nc1cccc(S(=O)(=O)NC2=NCCCCC2)c1	.	.	.	.	-2	.
Cc1nnc(Sc2cc(NCCO)c([N+](=O)[O-])c3nonc23)s1	-11	0	4	117	10	153*
CCC(C)NC(=O)Cc1c(C)c2cc3c(cc2oc1=O)OC(C)(C)CC3 (configuration not stated)	.	.	7	23	1	35
COc1ccc2oc(=O)c(C(=O)N3CCN(C(=O)c4ccccc4)CC3)cc2c1	.	.	-2	-2	1	7
O=C(NCCCN1CCOCC1)c1cc(-c2ccc(Cl)c(Cl)c2)on1	.	.	-1	0	-2	-1
CC(C)(C)NC(=O)[C@@H]1CN(Cc2cccnc2)CCN1C[C@@H](O)C[C@@H](Cc1ccccc1)C(=O)N[C@H]1c2ccccc2C[C@H]1O	.	.	.	8	-8	1
COc1ccc(-c2csc(COC(=O)C(C)(C)C)n2)cc1	-5	.	-2	14	1	35
COc1cc(Br)cc(/C=C/c2ccc3cccc(O)c3n2)c1O	.	.	1	63	8	85*
CCCC1(c2ccccc2)NC(=O)N(CC(=O)NCC2COc3ccccc3O2)C1=O (configuration not stated)	.	.	.	.	-4	.
Nc1ncnc2c1ncn2[C@@H]1O[C@H](CNCc2ccccc2OCC(=O)N2CCCCC2)[C@@H](O)[C@H]1O	.	.	.	.	-3	.
Cc1ccc(OCCN(C)C(=O)C2CCC(=O)N(CC3CCCCC3)C2)cc1 (configuration not stated)	.	.	0	11	1	2
O=C(Cn1ccc(=O)[nH]c1=O)Nc1ccc(O)c([N+](=O)[O-])c1	.	.	.	.	2	.
CC(=O)OC1CCC2(C)C(CCC3C2CC(=O)C2(C)C3CC(C3CCCC3=O)C2C(C)=O)C1 (configuration not stated)	.	.	.	.	5	.
O=C(O)/C=C/c1cccc(NS(=O)(=O)c2ccccc2)c1	32	0	1	4	-4	-3
COc1ccc(NC(=O)CN(C)C(=O)C(C)N2C(=O)c3ccccc3C2=O)cc1 (configuration not stated)	.	.	.	-5	-3	-7
COc1ccc(-c2cc(C(=O)Nc3ccc(S(=O)(=O)Nc4ncccn4)cc3)c3ccccc3n2)cc1	-30	.	2	11	4	21
COc1cc(OC)cc(-c2c(-c3cccs3)c3cc(-c4ccc(N(C)C)nc4)ccc3n2C)c1	.	.	.	.	-6	.
O=C(OCc1cc(=O)n2ccsc2n1)c1ccccc1NCCO	.	.	.	.	3	.
SMILES	Tb hexokinase	Hsp70 activator	HSP90 inh	HSF1 inh	HKDC1 inh	HSF-1 act
COC(=O)c1ccccc1NC(=S)N(Cc1ccc2c(c1)OCO2)Cc1cc2ccc(OC)cc2[nH]c1=O	-20	0	-2	50	11	90*
O=C(Nc1cccn(Cc2c(Cl)cccc2Cl)c1=O)c1ccccc1Cl	-2	0	2	39	8	89*
CCCn1c(N2CCN(CC(=O)NCc3cccs3)CC2)nc2ccccc21	-1	0	0	-72*	1	-76
CCc1nn(CC(=O)N2CCC(C(N)=O)CC2)c(=O)c2cc3occc3n12	.	.	-1	-67*	3	-75
CC1CCN(CCc2nc3cc(NC(=O)COc4ccc(Cl)cc4)ccc3n2C)CC1	.	.	2	52	-3	72*
Cc1nc(S(=O)(=O)c2ccc(Cl)cc2)c(NCc2ccccc2)o1	4	0	2	21	6	64*
Cc1ccc(C(C)C)c(OCC(=O)NNC(=O)Cn2[nH]c(=O)c3ccccc3c2=O)c1	.	.	.	.	-6	.
Cc1ccc(-c2nc3ncccn3c2Nc2ccccc2C)o1	-14	0	0	19	-4	57*
COc1ccc(CN(CCN)C2CC(C)N(C)CC2C)cc1 (configuration not stated)	.	.	0	0	2	1
Cc1ccc(-n2nnc(-c3cccnc3Cl)n2)cc1	4	0	10	44	-2	70*
CS(=O)(=O)c1ccc(C(=O)OCC(=O)NC23CC4CC(CC(C4)C2)C3)cc1[N+](=O)[O-]	-2	0	1	26	33	51*
Cc1cccc(-c2cc(C(=O)Nc3ccncc3)c3ccccc3n2)c1	.	.	-3	50	1	63*
CCCCN(C)C(=O)CCC(=O)Nc1ccc2nc(N3CCOCC3)cc(C)c2c1	-24	0	5	4	12	6
O=C(c1ccc2c(=O)n(C3CCCC3)c(=S)[nH]c2c1)N1CCc2ccccc21	5	0	1	38	0	91*
CC(=O)c1cccc(NC(=S)NC(=O)c2cccc(Cl)c2)c1	20	0	-3	37	-10	56*
O=C(CSc1n[nH]c(-c2ccccc2)n1)Nc1ccc(F)cc1F	.	.	3	1	-5	-11
Cc1ccc(NC(=O)COc2ccccc2C=O)cc1Cl	-15	0	-1	44	-5	80*
O=C1C(Cl)=C(Nc2ccccc2)C(=O)c2ccccc21	-15	0	1	-6	-38	0
Cc1cc(N/C=C/C(=O)c2cccs2)ccc1F	-3	0	3	37	-1	64*
CCc1ccc(CN(C)C(=O)c2cc(COc3ccc(OC)cc3Cl)on2)nc1	.	.	1	22	-2	56*
COc1ccc(OC)c(C(=O)/C=C/c2ccccc2C(F)(F)F)c1	-4	0	3	159	10	212*
COc1ccc(C2=NN(S(C)(=O)=O)C(c3ccc4nccnc4c3)C2)cc1 (configuration not stated)	24	0	2	39	-4	92*
Cc1ccc(NC2=CC(=O)CC(C)(C)C2)c(N)c1	-7	1	3	-3	-3	0
O=C(Nc1ccc(F)cc1)N1CCN(c2ccc3nnc(-c4ccc(F)cc4)n3n2)CC1	-24	0	-1	7	5	-1
O=C(Nc1nc2c(F)cc(F)cc2s1)c1ccccn1	-6	0	2	348	1	423*
CCC(=O)Nc1cccc(NC(=S)NC(=O)c2ccc(Cl)cc2)c1	-9	0	-3	17	-8	64*
